Assay outcomes from PubChem.
sdo1 growth: sdo1-depleted yeast growth rescue; 0.21% of 140,000 active; z-score at 10 µM; S. cerevisiae sdo1-depleted JHY4D growth rescue, OD600 30 h; hits give high values; pdr5 snq2 efflux-pump mutant strain; AID 817;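 active = z-score above 3 at both the 24 hr and the 30 hr optical density reads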
Yeast lifespan up: yeast lifespan extension | 0.68% of 130,000 active | inhibition of the nicotinamide effect, % at 10 µM | AID 775 | S. cerevisiae growth with nicotinamide, OD615; deaD strain in restrictive glucose medium;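 active = inhibition above a set limit, placed 3 SD over the median of all compounds, cut at about 26% in these data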
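Measured by: optical density (absorbance) at 615 nm; System: modified budding yeast, DeaD strain; Medium: restrictive CSMM-D dextrose medium; Timing: 4 h preincubation then 48 h treatment at 30 °C.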
RAM network inh: blocks the yeast RAM network. S. cerevisiae dse1pr::URA3 reporter, 5-FOA growth OD615, 2 d; analog-sensitive cbk1-as2 kinase mutant strain. inhibition, % at 50 µM. 1.8% of 190,000 active. AID 868;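 active = inhibition above a set limit, 3 SD over mean compound inhibition, cut at about 8.4% in these data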;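 note: inhibition rescues growth on 5-FOA so higher OD means more RAM inhibition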
BB579 growth dn: yeast BB579 growth reduction in restrictive medium. S. cerevisiae BB579 growth, OD615, 48 h. inhibition, % at 10 µM. 0.51% of 140,000 active. AID 804;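 active = inhibition above a set limit, 3 SD over the mean compound inhibition, cut at about 44% in these data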
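Assay system – yeast BB579 (DeaD) · Dosing – single compound dose of 10 µM, 0.25% DMSO final · Detection – OD615 turbidity measurement · Buffer or medium – CSMM-D restrictive synthetic medium containing dextrose (glucose) · Benchmarks – positive control amphotericin B 10 µg/mL · Incubation – 48 h exposure, 30 °C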
Hits are given with their value; . = inactive; / = no result shown. Most compounds without a hit are left out; they make up all but 2.7% or so of the library.

SMILES	sdo1 growth	Yeast lifespan up	RAM network inh	BB579 growth dn
CCCc1cc(-c2n[nH]c(C)c2-c2ccc(C(=O)OCC)o2)c(O)cc1O	.	.	9.6	.
CCOc1ccc(-n2cc(C(=O)Nc3cccc(Cl)c3)c3cc(OC)c(OC)cc3c2=O)cc1	.	.	8.9	.
COc1ccc(C2CC(=O)c3c(C)nc(N4CCN(Cc5ccccc5)CC4)nc3C2)cc1OC (stereo not drawn)	.	.	.	.
CCOC(=O)c1cc2occc2n1CCCN1C(=O)c2ccccc2C1=O	.	.	9.2	.
c1ccc(COc2ccc(OCCn3cncn3)cc2)cc1	.	.	.	.
c1ccn2c(SCc3cn4ccsc4n3)nnc2c1	.	.	.	.
COC(=O)/C(=C/c1c[nH]c2ccccc12)[N+](=O)[O-]	.	26.2	.	.
Cc1ccccc1C(=O)NNC(=S)NC(=O)c1ccccc1	.	30.4	.	.
COc1cccc(C2CC(c3ccccc3)=NN2S(=O)(=O)c2ccc(C)cc2)c1OC (stereo not drawn)	/	/	11	/
CCOCc1c(C(=O)NC2=Nc3ccccc3NC(CC)=C2C(=O)OCC)oc2ccccc12	/	/	10	/
O=C1CCN2C=Nc3cccc4ccc1c2c34	.	.	.	56.5
CCCCC(C)(O)C/C=C/[C@H]1[C@H](O)CC(=O)[C@@H]1CCCCCCC(=O)OC (stereo partly drawn)	.	32	.	.
O=C(CSc1nnc(-c2ccccc2Br)o1)Nc1cccc2ccccc12	.	.	.	.
CCSc1cc(N2CC(C)OC(C)C2)nc(-c2ccccc2Cl)n1 (stereo not drawn)	.	.	.	.
C/C(=N/NC(=O)c1sc(NS(=O)(=O)c2ccccc2)nc1C)c1ccccc1	.	.	.	.
CCOC(=O)c1c(-c2ccccc2)csc1NC(=O)CSc1nnnn1C	.	.	.	.
Cc1ccc(-n2c3nc(=O)[nH]c(=O)c-3cc3cc([N+](=O)[O-])ccc32)cc1C	.	.	9.4	.
Clc1cc(Cl)cc(CSc2nnc(-c3sccc3-n3cccc3)o2)c1	.	.	.	.
COc1ccc(C(C)=O)cc1COc1ccc([N+](=O)[O-])c(C)c1	/	/	8.6	/
Cc1cc(NC(=O)COC(=O)c2ccccc2S(=O)(=O)N(C)c2ccccc2)no1	/	/	.	/
CCCC(=O)NC(=S)Nc1nc(-c2ccc(OC)cc2)cs1	.	.	10	.
CC1CCCCN1S(=O)(=O)c1coc(C(N)=O)c1 (stereo not drawn)	.	.	.	45.0
COc1ccc(O[C@H]2C=C[C@@H](c3ccccc3)O[C@@H]2COC(=O)CC/C(C)=N/OC[C@@H](O)COCc2ccco2)cc1	.	.	.	.
CC(=O)c1cn(C)c(=O)[nH]c1=O	/	/	.	/
O=C(Cn1ccc2ccccc2c1=O)NCCC(=O)N1CCN(c2cccc(Cl)c2)CC1	.	.	9.7	.
SMILES	sdo1 growth	Yeast lifespan up	RAM network inh	BB579 growth dn
COc1cc(OC)cc(C(=O)NCCN2CCOCC2)c1	.	.	.	.
CCCCC(=O)c1c(C)cc(C)[nH]c1=O	.	.	.	.
Cc1cc(C)n(CC(=O)N/N=C/c2ccc3c(c2)OCO3)n1	.	.	.	.
O=c1c2cc(N3CCOCC3)ccc2[nH]c(=S)n1Cc1ccccn1	.	.	.	.
COc1ccc(/C=C\C(=O)NCc2ccc3[nH]c(C)cc3c2)cc1OC	.	.	10	.
Cc1cccc(NC(=O)CSc2nnc(-c3cnccn3)n2Cc2ccco2)c1	.	.	9.9	.
FC(F)(F)c1cccc(CNc2ncccc2-c2nc3cc(Cl)ccc3o2)c1	.	.	8.5	.
COc1ccc(C(=O)C(CN2CCCC2)c2ccccc2)cc1 (stereo not drawn)	.	.	.	.
Fc1ccc(CSc2ncnc3scc(-c4ccccc4)c23)cc1	.	.	10.3	.
COc1ccc(C(CCc2ccc(C)o2)NC(=O)Nc2ccc(OC)cc2OC)cc1 (stereo not drawn)	.	.	10	.
C/C(=N\Nc1nc2c(s1)CCCC2)c1ccccc1	.	.	.	63
C=CCSc1nc2ccccc2n1C(=O)/C=C/c1ccc(OC)c(OC)c1	.	.	.	.
c1ccc(CN2CCN(C3=Nc4cccc5cccc3c45)CC2)cc1	.	.	.	.
O=[N+]([O-])c1ccc(N2CCN(C(=S)NCc3ccc(Cl)cc3)CC2)cc1	/	/	9.3	/
O=C1Nc2ccccc2C12OCC1(CO2)COC2(OC1)C(=O)Nc1ccccc12 (stereo not drawn)	.	67	.	.
O=C1C(=O)N(Cc2cccc([N+](=O)[O-])c2)c2ccccc21	.	.	.	.
O=C(COc1ccccc1)NNC(=S)NC(=O)c1ccc(Cl)cc1Cl	.	/	.	88
Cc1cccc(NC(=O)Cn2cnc3c(oc4nc5c(cc43)COC(C)(C)C5)c2=O)c1	.	.	8.5	.
C/C(CC(C)C)=N\NC(=O)Nc1ccccc1	.	.	.	.
CC(C)CNC(=O)CN(C1CCCCC1)S(C)(=O)=O	.	.	.	44
CC(C)CNC(=O)CCCc1c[nH]c2ccccc12	.	.	.	.
N#Cc1nc(-c2ccc(OCc3ccccc3)cc2)oc1N1CCC(C(N)=O)CC1	.	.	8.6	.
COc1ccccc1NC(=O)CCn1cccc1	.	.	.	.
Cc1ccccc1N=C(NOCc1ccc(Cl)cc1Cl)c1nonc1N	.	.	.	.
COC(=O)c1cc(COC(=O)c2ccc3ccccc3n2)oc1C	.	.	.	.
SMILES	sdo1 growth	Yeast lifespan up	RAM network inh	BB579 growth dn
Cc1cc2ccccc2n1CCNC(=O)C(C)Oc1ccccc1 (stereo not drawn)	.	.	8.7	.
COc1ccc(OC)c(-n2nnnc2SCC(=O)NCCc2ccccc2)c1	.	.	.	.
NC(=O)CSc1nc2ccccc2c(=O)n1Cc1ccco1	.	/	.	.
CCN(CC)S(=O)(=O)c1cccc(C(=O)N/N=C/c2ccc(O)c(O)c2O)c1	.	.	.	.
Cc1cccc(C)c1OCCn1nc(C(=O)O)c2ccccc2c1=O	.	.	10	.
C=CCN(CC=C)S(=O)(=O)c1ccc(NC(=S)NC(=O)/C=C/c2ccccc2)cc1	.	.	10.0	.
CC(=O)Nc1ccccc1NS(=O)(=O)c1ccc(Cl)cc1	.	.	.	.
CCOc1ccc(N2CC(O)(c3ccc(F)cc3)[N+]3=C2CCCC3)cc1 (stereo not drawn)	/	/	.	/
O=C(Cc1cccs1)NCCSc1c(-c2ccc(Cl)cc2)[nH]c2ccccc12	.	.	8.9	.
CC(=O)N1CCN(CCN=CC2=C(O)CC(c3cccs3)CC2=O)CC1 (stereo not drawn)	.	36	.	.
Cc1cccc(Cn2c(C(=O)OC(C)C)cc3c2ccn3C)c1	.	.	11.2	.
OC(CNCC1CCCO1)Cn1c2ccc(Cl)cc2c2cc(Cl)ccc21 (stereo not drawn)	.	.	.	.
